Experimental data: ChEMBL document CHEMBL1938387 (J Med Chem, 2011)
The source made the active and inactive calls. No cut-off for these calls is given here.

Columns and labels:
[1] = Growth inhibition of human KB-S15 cells after 72 hrs by methylene blue assay; assay type: functional, cell-based; details: KB-S15, 72 h
In short: (§1)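 Resistant KB sublines were maintained in extra drug: KB-Vin10 in 10 nM vincristine, KB-S15 in 50 nM paclitaxel, KB-7D in 7 μM VP16. Cells were kept drug-free for 3 days before harvest. Seeded at 8000−20000 cells/mL/well and exposed 72 h. Read by methylene blue, A595 after N-lauroylsarcosine extraction. Means and standard errors of ≥3 experiments in duplicate.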

[2] = Growth inhibition of human KB-VIN10 cells after 72 hrs by methylene blue assay; assay type: functional, cell-based; details: KB-VIN10, 72 h; in short: as §1
[3] = Growth inhibition of human KB-7d cells after 72 hrs by methylene blue assay; assay type: functional, cell-based; details: KB7D; in short: as §1
MKN-45 = assay: Growth inhibition of human MKN45 cells after 72 hrs by methylene blue assay; assay type: functional, cell-based; details: MKN-45, 72 h
In short: (§2)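 HT29, KB and MKN45 cells grown in DMEM, MEM or RPMI 1640 with 10% FBS at 37 °C in 5% CO2. Seeded at 8000−20000 cells/mL/well and allowed to adhere overnight. Exposed to various drug concentrations for 72 h, then methylene blue stain extracted with 1% N-lauroylsarcosine and A595 read. IC50 taken relative to untreated cells; means and standard errors, ≥3 independent experiments in duplicate.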

HT-29 = assay: Growth inhibition of human HT-29 cells after 72 hrs by methylene blue assay; assay type: functional, cell-based; details: HT-29, 72 h; in short: as §2
KB = assay: Growth inhibition of human KB cells after 72 hrs by methylene blue assay; assay type: functional, cell-based; in short: as §2
Bos taurus [4] = species: Bos taurus; assay: Displacement of [3H]cholchicine from bovine brain tubulin at 1 uM after 2 hrs by scintillation counting
Bos taurus [5] = species: Bos taurus; assay: Displacement of [3H]cholchicine from bovine brain tubulin at 5 uM after 2 hrs by scintillation counting
[6] = (§3) Inhibition of bovine brain tubulin polymerization measured every 30 sec for 30 mins by turbidimetric assay; set-up: species or system Bos taurus
Bos taurus [7] = species: Bos taurus; assay: Displacement of [3H]cholchicine from bovine brain tubulin after 2 hrs by scintillation counting
In short: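 Scintillation proximity assay: 0.08 μM [3H]colchicine plus test compound and 0.5 μg biotin-labeled tubulin in 80 mM PIPES pH 6.8, 1 mM EGTA, 10% glycerol, 1 mM MgCl2, 1 mM GTP, 2 h at 37 °C. Streptavidin SPA beads (80 μg) then added and counts read directly by scintillation counter.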

Bos taurus [8] = species: Bos taurus; assay: Inhibition of bovine brain tubulin polymerization at 5 uM measured every 30 sec for 30 mins by turbidimetric assay
Bos taurus [9] = species: Bos taurus; assay: as §3
HUVEC [10] = assay: Cytotoxicity against HUVEC assessed as reduction in cell viability at 15 to 120 uM; assay type: cell-based; details: human
HUVEC [11] = assay: Antiangiogenic activity in HUVEC assessed as inhibition of capillary tube formation after 4 hrs by Matrigel matrix assay; assay type: functional, cell-based; details: Homo sapiens
In short: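 HUVECs seeded at 2 × 10^4 cells/well on Matrigel in M199 with 20% FBS and 20 ng/mL VEGF. Capillaries formed over 4 h before test compound or DMSO vehicle was added. Imaged at addition and 4 h later. Capillary tube networks counted manually under a microscope at 100×, expressed relative to vehicle control. Mean ± SD of three separate experiments.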

Question: Which IC50 [1] does the source give for `COc1cc([C@@H]2c3cc4c(cc3[C@@H](O[C@@H]3O[C@@H]5CO[C@@H](C)O[C@H]5[C@H](O)[C@H]3O)[C@H]3COC(=O)[C@H]23)OCO4)cc(OC)c1O` [ETOPOSIDE] here?
Answer: Its IC50 is 3500 nM.

Question: And the IC50 [2]?
Answer: The IC50 was 23000 nM.

Question: What about the IC50 [3] of the same molecule?
Answer: Its IC50 is 54000 nM.

Question: With `COc1cc2c(c(OC)c1OC)-c1ccc(OC)c(=O)cc1[C@@H](NC(C)=O)CC2` [COLCHICINE] as the molecule, how does the IC50 (MKN-45) read?
Answer: The IC50 was 19.2 nM.

Question: And the IC50 (HT-29)?
Answer: Its IC50 is 16.2 nM.

Question: Which results are given for `CC[C@]1(O)C[C@H]2CN(CCc3c([nH]c4ccccc34)[C@@](C(=O)OC)(c3cc4c(cc3OC)N(C=O)[C@H]3[C@@](O)(C(=O)OC)[C@H](OC(C)=O)[C@]5(CC)C=CCN6CC[C@]43[C@@H]65)C2)C1` [VINCRISTINE]?
Answer: IC50 [1]: 17.6 nM; IC50 [2]: 90.1 nM; IC50 [3]: 1.2 nM

Question: With `COc1cc(Oc2ccc3c(N)c(OC)ccc3n2)cc(OC)c1OC` as the molecule, how does the IC50 [1] read?
Answer: The IC50 was 42.9 nM.

Question: What about the IC50 (KB) of the same molecule?
Answer: Its IC50 is 31 nM.

Question: And the IC50 [2]?
Answer: Its IC50 is 78.8 nM.

Question: What about the IC50 (MKN-45) of the same molecule?
Answer: The IC50 was 61 nM.

Question: What about the IC50 [3] of the same molecule?
Answer: The IC50 was 76.2 nM.

Question: And the IC50 (HT-29)?
Answer: The IC50 was 139 nM.

Question: And the inhibition (Bos taurus [4])?
Answer: The inhibition was 44%.

Question: And the inhibition (Bos taurus [5])?
Answer: Its inhibition is 60%.

Question: What about the IC50 [6] of the same molecule?
Answer: Its IC50 is 5800 nM.

Question: With `COc1cc(S(=O)(=O)c2ccc3c(N)c(OC)ccc3n2)cc(OC)c1OC` as the molecule, how does the IC50 [1] read?
Answer: Its IC50 is 2.5 nM.

Question: And the inhibition (Bos taurus [7])?
Answer: The inhibition was “Dose-dependent effect”.

Question: What about the IC50 (KB) of the same molecule?
Answer: The IC50 was 18 nM.

Question: And the IC50 [2]?
Answer: The IC50 was 2.8 nM.

Question: And the inhibition (Bos taurus [8])?
Answer: Its inhibition is “Active”.

Question: And the IC50 (MKN-45)?
Answer: The IC50 was 4 nM.

Question: And the IC50 [3]?
Answer: The IC50 was 2.4 nM.

Question: And the IC50 (HT-29)?
Answer: The IC50 was 16 nM.

Question: What about the inhibition (Bos taurus [4]) of the same molecule?
Answer: Its inhibition is 65%.

Question: What about the inhibition (Bos taurus [5]) of the same molecule?
Answer: The inhibition was 85%.

Question: What about the inhibition (Bos taurus [9]) of the same molecule?
Answer: Its inhibition is “Dose-dependent effect”.

Question: And the IC50 [6]?
Answer: Its IC50 is 2000 nM.

Question: Which results are given for `COc1cc(C(=O)c2ccc3c(Cl)c(OC)ccc3n2)cc(OC)c1OC`?
Answer: IC50 (KB): 45 nM; IC50 (MKN-45): 60 nM; IC50 (HT-29): 51 nM

Question: With `COc1cc(C(=O)c2ccc3c(Br)c(OC)ccc3n2)cc(OC)c1OC` as the molecule, how does the IC50 (KB) read?
Answer: Its IC50 is 108 nM.

Question: What about the IC50 (MKN-45) of the same molecule?
Answer: Its IC50 is 167 nM.

Question: And the IC50 (HT-29)?
Answer: Its IC50 is 195 nM.

Question: For `COc1cc(Sc2ccc3c(N)c(OC)ccc3n2)cc(OC)c1OC`, which IC50 (KB) is on record?
Answer: Its IC50 is 59 nM.

Question: And the IC50 (MKN-45)?
Answer: The IC50 was 28 nM.

Question: And the IC50 (HT-29)?
Answer: Its IC50 is 40 nM.

Question: For `CC(=O)O[C@H]1C(=O)[C@@]2(C)[C@H]([C@H](OC(=O)c3ccccc3)[C@]3(O)C[C@H](OC(=O)[C@H](O)[C@@H](NC(=O)c4ccccc4)c4ccccc4)C(C)=C1C3(C)C)[C@]1(OC(C)=O)CO[C@@H]1C[C@@H]2O` [PACLITAXEL], which IC50 [1] is on record?
Answer: Its IC50 is 273 nM.

Question: What about the IC50 [2] of the same molecule?
Answer: Its IC50 is 16500 nM.

Question: And the IC50 [3]?
Answer: The IC50 was 7.9 nM.

Question: Which results are given for `COc1cc(C(=O)c2ccc3c(O)c(OC)ccc3n2)cc(OC)c1OC`?
Answer: IC50 [1]: 5.2 nM; IC50 (KB): 2.8 nM; IC50 [2]: 5.8 nM; inhibition (Bos taurus [8]): Active; Activity (HUVEC [10]): Non-toxic; IC50 (MKN-45): 4.5 nM; IC50 [3]: 9.2 nM; IC50 (HT-29): 3.1 nM; Activity (HUVEC [11]): Dose-dependent effect; inhibition (Bos taurus [4]): 91%; inhibition (Bos taurus [5]): 97%; inhibition (Bos taurus [9]): Dose-dependent effect; IC50 [6]: 1500 nM

Question: Which results are given for `COc1cc(-c2ccc3c(N)c(OC)ccc3n2)cc(OC)c1OC`?
Answer: IC50 (KB): > 5000 nM; IC50 (MKN-45): > 5000 nM; IC50 (HT-29): > 5000 nM

Question: Which results are given for `COc1cc(Nc2ccc3c(N)c(OC)ccc3n2)cc(OC)c1OC`?
Answer: IC50 (KB): > 5000 nM; IC50 (MKN-45): > 5000 nM; IC50 (HT-29): > 5000 nM

Question: Which IC50 (KB) does the source give for `COc1cc(C(=O)c2ccc3c(I)c(OC)ccc3n2)cc(OC)c1OC` here?
Answer: Its IC50 is 451 nM.

Question: And the IC50 (MKN-45)?
Answer: The IC50 was 819 nM.

Question: And the IC50 (HT-29)?
Answer: Its IC50 is 1090 nM.
